# Results taken from article PMC11437748 (Computational and Structural Biotechnology Journal, 2024).
# Bridges are numbered along the chain shown (N, C = ends). Where no end group is shown, it is not given here.
# Assays:
# [1] = system: tested Gram-positive bacteria; assay: Geometric mean of MICs and TI, Gram-positive bacteria; assay type: cell-based; settings: geometric mean of the MICs against tested Gram-positive bacteria
# In short: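 Broth dilution against S. aureus NCTC 10788, MRSA NCTC 12493 and E. faecalis NCTC 12697. Overnight cultures subcultured to OD550 0.23 (about 1×10^8 cfu/ml), then diluted to 5×10^5 cfu/ml. Test compound at 1–128 μM, 37 °C, 18 h, growth read at 550 nm. MIC = lowest concentration with no growth. Three independent runs in triplicate. Geometric mean taken across the MICs.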
# E. coli 2340 [2] = assay: Salt sensitivity assay; assay type: cell-based, Escherichia coli; settings: three independent repeats
# In short: (§1)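 MIC/MBC measured in MHB supplemented with salts, including 150 mM NaCl, 2 mM CaCl₂ or 1 mM MgCl₂. Gram-negative cultures subcultured to OD550 0.4, then diluted to 5×10^5 cfu/ml. Test compound 1–128 μM, 37 °C, 18 h, growth at 550 nm. MBC: wells spotted on agar for 18 h at 37 °C; lowest concentration with no colonies. Three independent repeats.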
# tested E. coli strains = assay: ONPG assay, inner membrane permeabilisation; assay type: cell-based, Escherichia coli; settings: E. coli 8739
# In short: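 E. coli grown in LB with 2 % lactose to log phase, then pelleted. Incubated with test compound while absorbance at 460 nm was monitored continuously at 37 °C. Untreated cells, melittin and solvent-only groups included. Three independent runs, three replicates each.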
# [3] = system: E. coli plasmid DNA (pBR322); assay: DNA binding assay; parameters: species or system Escherichia coli; settings: 100 ng plasmid DNA, 37 °C, 1 h, agarose gel electrophoresis
# In short: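 Gel retardation: test compound (final 1–32 μM) incubated with 100 ng E. coli plasmid DNA at 37 °C for 1 h. Buffer: 1 mM EDTA, 10 mM Tris-HCl pH 8.0, 5 % glucose, 50 μg/ml BSA, 20 mM KCl. Resolved by agarose gel electrophoresis in 1 × TAE. A known DNA-binding peptide at equal concentrations served as control.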
# E. coli 8739 = assay: Salt sensitivity assay; assay type: cell-based, Escherichia coli; settings: three independent repeats
# In short: as §1
# E. coli 2340 [4] = assay: In vivo antibacterial study, G. mellonella larvae model; parameters: species or system Galleria mellonella; settings: five days; 10, 20, 40 mg/kg; ten larvae per group
# In short: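 Galleria mellonella larvae injected in the last right proleg with E. coli suspension (1×10^7 CFU/ml). Test compound given 1 h later at 10, 20 or 40 mg/kg. Larvae kept at 37 °C for five days, survival scored daily, ten larvae per group. Rifampin 20 mg/kg was the positive control and sterile PBS the negative control. Three independent experiments.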
# E. coli 13846 = assay: Salt sensitivity assay; assay type: cell-based, Escherichia coli; settings: three independent repeats
# In short: as §1
# [5] = Secondary structure analysis by CD spectrometry; assay type: physicochemical; settings: for α helix (%) NH4AC: 50 µM peptide in 10 mM NH4AC; for α helix (%) NH4AC / α helix (%) TFE: CD 190 to 260 nm, K2D3 estimate; for α helix (%) TFE: 50 µM peptide in 50 % TFE (v/v, in 10 mM NH4AC)
# In short: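 CD spectra of test compound (final 50 µM) in 10 mM ammonium acetate, in 50 % TFE (v/v, in 10 mM ammonium acetate), or with LPS O26:B6 (100 µM) in 10 mM ammonium acetate. Scanned 190–260 nm at 100 nm/min, 1 nm bandwidth, 0.5 nm data pitch. Helix content estimated with K2D3.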
# [6] = system: E. coli 8739, E. coli 13846, and E. coli 2340; assay: Time-killing kinetic assay; assay type: cell-based, Escherichia coli
# In short: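 E. coli at 10^6 CFU/ml mixed with test compound at 1×, 2× or 4× MIC. 10 µl aliquots taken into PBS at 0, 5, 10, 20, 30, 60, 90, 120 and 180 min and plated on agar. Colonies counted after 24 h incubation. Three independent sessions, three replicates each.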
# [7] = system: three tested E. coli strains; assay: NPN assay, outer membrane permeabilisation; assay type: cell-based, Escherichia coli; settings: 1 × MIC, 2 × MIC, 4 × MIC; 37 °C, 2 h
# In short: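 Log-phase E. coli pelleted at 3000g for 10 min and washed three times in 5 mM HEPES pH 7.2 with 5 mM glucose. Resuspended at 1×10^7 CFU/ml with NPN and test compound at 1×, 2× or 4× MIC. Incubated at 37 °C for 2 h, then fluorescence read at […]. Melittin set 100 % and buffer 0 % permeability. Three independent runs.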
substance,measurement,setting,value
FFPKVAGVAAKVLKKFCTISKKC (disulfide 17-23 (inferred)) [des-Ala^16-[Lys^4]brevinin−1pl],GM G+,[1],80.63 µM
same,MBC,E. coli 2340 [2]; 4 µM FeCl3 in MHB medium,4 /4
same,MIC,E. coli 2340 [2]; 4 µM FeCl3 in MHB medium,4 /4
same,MBC,E. coli 2340 [2]; 6 µM NH4Cl in MHB medium,4 /4
same,MIC,E. coli 2340 [2]; 6 µM NH4Cl in MHB medium,4 /4
same,MBC,E. coli 2340 [2]; 8 µM ZnCl2 in MHB medium,4 /4
same,MIC,E. coli 2340 [2]; 8 µM ZnCl2 in MHB medium,4 /4
same,MBC,E. coli 2340 [2]; 1 mM MgCl2 in MHB medium,8 /8
same,MIC,E. coli 2340 [2]; 1 mM MgCl2 in MHB medium,8 /8
same,MBC,E. coli 2340 [2]; 2 mM CaCl2 in MHB medium,16 /16
same,MIC,E. coli 2340 [2]; 2 mM CaCl2 in MHB medium,16 /16
same,MBC,E. coli 2340 [2]; 4.5 mM KCl in MHB medium,2 /2
same,MIC,E. coli 2340 [2]; 4.5 mM KCl in MHB medium,2 /2
same,MBC,E. coli 2340 [2]; 150 mM NaCl in MHB medium,4 /4
same,MIC,E. coli 2340 [2]; 150 mM NaCl in MHB medium,4 /4
same,MBC,"E. coli 2340 [2]; Control, MHB medium",4 /4
same,MIC,"E. coli 2340 [2]; Control, MHB medium",4 /4
same,changes in OD values in the ONPG assay (release of cytoplasmic beta-galactosidase),tested E. coli strains,did not induce obvious changes in OD values
same,concentration of complete retardation of plasmid DNA,[3],16 µM
same,MBC,E. coli 8739; 4 µM FeCl3 in MHB medium,2 /2
same,MIC,E. coli 8739; 4 µM FeCl3 in MHB medium,2 /2
same,MBC,E. coli 8739; 6 µM NH4Cl in MHB medium,2 /2
same,MIC,E. coli 8739; 6 µM NH4Cl in MHB medium,2 /2
same,MBC,E. coli 8739; 8 µM ZnCl2 in MHB medium,2 /2
same,MIC,E. coli 8739; 8 µM ZnCl2 in MHB medium,2 /2
same,MBC,E. coli 8739; 1 mM MgCl2 in MHB medium,32 /32
same,MIC,E. coli 8739; 1 mM MgCl2 in MHB medium,32 /32
same,MBC,E. coli 8739; 2 mM CaCl2 in MHB medium,8 /8
same,MIC,E. coli 8739; 2 mM CaCl2 in MHB medium,8 /8
same,MBC,E. coli 8739; 4.5 mM KCl in MHB medium,2 /2
same,MIC,E. coli 8739; 4.5 mM KCl in MHB medium,2 /2
same,MBC,E. coli 8739; 150 mM NaCl in MHB medium,4 /4
same,MIC,E. coli 8739; 150 mM NaCl in MHB medium,4 /4
same,MBC,"E. coli 8739; Control, MHB medium",2 /2
same,MIC,"E. coli 8739; Control, MHB medium",2 /2
same,survival rate of infected larvae,E. coli 2340 [4],90%
same,MBC,E. coli 13846; 4 µM FeCl3 in MHB medium,8 /8
same,MIC,E. coli 13846; 4 µM FeCl3 in MHB medium,8 /8
same,MBC,E. coli 13846; 6 µM NH4Cl in MHB medium,8 /8
same,MIC,E. coli 13846; 6 µM NH4Cl in MHB medium,8 /8
same,MBC,E. coli 13846; 8 µM ZnCl2 in MHB medium,8 /8
same,MIC,E. coli 13846; 8 µM ZnCl2 in MHB medium,8 /8
same,MBC,E. coli 13846; 1 mM MgCl2 in MHB medium,16 /16
same,MIC,E. coli 13846; 1 mM MgCl2 in MHB medium,16 /16
same,MBC,E. coli 13846; 2 mM CaCl2 in MHB medium,64 /64
same,MIC,E. coli 13846; 2 mM CaCl2 in MHB medium,64 /64
same,MBC,E. coli 13846; 4.5 mM KCl in MHB medium,8 /8
same,MIC,E. coli 13846; 4.5 mM KCl in MHB medium,8 /8
same,MBC,E. coli 13846; 150 mM NaCl in MHB medium,8
same,MIC,E. coli 13846; 150 mM NaCl in MHB medium,4
same,MBC,"E. coli 13846; Control, MHB medium",4 /4
same,MIC,"E. coli 13846; Control, MHB medium",4 /4
same,α helix (%) NH4AC,[5],31.95%
same,α helix (%) TFE,[5],95.28%
same,α helix content in the presence of LPS,"[5]; LPS (O26:B6, 100 µM) in 10 mM NH4AC, CD, K2D3 prediction",95.44%
same,bacteria eradication at 4 × MIC,[6]; 4 × MIC,almost immediate bacteria eradication upon contact
same,time to eradicate all cells,"[6]; 10^6 CFU/ml, peptide 1 × MIC to 4 × MIC, sampled 0 to 180 min, colony count",≤ 10 min
same,time to completely clear the bacteria,"[6]; at their MICs, three types of E. coli",≤ 1 h
same,outer membrane permeabilisation of the tested E. coli strains,[7],did not induce significant changes
"FFPKVAGVAAKV_KK_FCTISKKC (disulfide) [des-Leu^13, Ala^16-[Lys^4]brevinin−1pl]",GM G+,[1],256 µM
same,α helix (%) NH4AC,[5],34.65%
same,α helix (%) TFE,[5],95.28%
